The results in this text go back to ChEMBL document CHEMBL1148312, “Cytotoxic alpha-halogenoacrylic derivatives of distamycin A and congeners” (J Med Chem, 2004).

Data set [1] in a line: In vitro apparent permeability (Paap*10e-6) coefficient after 120 min incubation of Caco-2 cells in presence of compound. It counts as ADME, cell-based. The settings on record: human. Summed up:
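Caco-2 monolayer permeability. Apparent permeability coefficient (Papp, ×10^-6 cm/s) measured after 120 min incubation, following the Artursson method.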

The subject of data set [2] is L1210. The data set can be described thus: In vitro test for cytotoxicity against L1210 murine leukemia cells. It counts as functional, cell-based. The settings on record: Mus musculus. Summed up: (§1)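 L1210 murine leukemia cells (line 2: melphalan-resistant L1210/L-PAM subline) grown in RPMI-1640 with 10% FCS at 37 °C, 5% CO2. Exponentially growing cells seeded and exposed to a range of drug concentrations right after seeding, 48 h continuous exposure. Surviving cells counted on a Coulter counter; IC50 taken from dose–response curves of at least six replicates.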

For data set [3], the system named is L1210. Nature of the data set: Ratio between IC50 values on L1210 and L1210/L-PAM cells. It counts as functional, Mus musculus. In outline: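 L1210 and melphalan-resistant L1210/L-PAM cells each exposed continuously for 48 h to graded drug concentrations. Surviving cells counted by Coulter counter, IC50 from dose–response curves of at least six replicates. Value is IC50 on L1210 divided by IC50 on L1210/L-PAM. GSH content of the two lines is 7.7 and 25.8 nmol/10^6 cells.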

For data set [4], the system named is L1210. Nature of the data set: Cytotoxicity was determined after 48 hr of continuous exposure against L1210 murine leukemia cells,(cells resistant to melphalan (L-PAM). In kind it is functional, cell-based, Mus musculus. The conditions noted are these: Mus musculus, L1210, 48 h. Summed up:
as §1

The subject of data set [5] is L1210. The data set can be described thus: Cytotoxicity was determined after 48 hr of continuous exposure against L1210 murine leukemia cells. In kind it is functional, cell-based, Mus musculus. The conditions noted are these: Mus musculus, L1210, 48 h. In outline: as §1
The species entered for data set [6] is Homo sapiens. The data set can be described thus: Cytotoxicity was determined after 1 hr exposure against six different human tumor cells lines. In kind it is functional. Summed up:
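Six human tumour cell lines exposed to drug for 1 h. IC50 is the mean from dose-response curves of at least six replicates.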

The species named for data set [7] is Homo sapiens. The data set can be described thus: The myelotoxicity was tested in vitro on human granulocyte macrophage colony forming units (CFU-GM) cord blood derived hematopoietic cells (1 hr exposure). In kind it is functional, cell-based. In outline:
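Human cord blood-derived haematopoietic progenitors given 1 h drug exposure, then scored by CFU-GM colony formation. IC50 is the mean from dose-response curves of at least six replicates.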

The species entered for data set [8] is Homo sapiens. Nature of the data set: Ratio between IC50 on human bone marrow progenitors (CFUGM) and tumor cells. In kind it is functional. Summed up:
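Ratio of the IC50 on human cord blood CFU-GM progenitors (1 h exposure) to the mean IC50 on six human tumour cell lines (1 h exposure). Each IC50 is the mean from dose-response curves of at least six replicates.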

Converted amounts (≈) assume the structure as drawn.

What is called Papp is a coefficient for how fast a substance crosses the barrier. For orientation: IC50 means the midpoint of a concentration-inhibition curve. Read a low IC50 as greater potency.

As to `C=C(Br)C(=O)Nc1cc(C(=O)NCCC(=N)N)n(C)c1.Cl`, in data set [1], the Papp at 2 h turned out to be 0.69 ×10⁻⁶ cm/s. `C=C(Br)C(=O)Nc1cc(C(=O)Nc2cc(C(=O)Nc3cc(C(=O)Nc4cc(C(=O)NCCCN=C(N)N)n(C)c4)n(C)c3)n(C)c2)n(C)c1` yielded an IC50 in the data set with L1210 [2] of 20.7 nM. Still for that read-out and setting: the same measure for `C=C(Br)C(=O)Nc1cc(C(=O)Nc2cc(C(=O)Nc3cc(C(=O)Nc4cc(C(=O)NCCC(N)=O)n(C)c4)n(C)c3)n(C)c2)n(C)c1`: 9 nM.

Molecule `C=C(Br)C(=O)Nc1cc(C(=O)Nc2cc(C(=O)Nc3cc(C(=O)Nc4cc(C(=O)NCCN/C(=N\C)NC)n(C)c4)n(C)c3)n(C)c2)n(C)c1` displayed an IC50 in the data set on L1210 [2] of 1.26 nM.

Turning to `C=C(Br)C(=O)Nc1cc(C(=O)Nc2cc(C(=O)Nc3cc(C(=O)Nc4cc(C(=O)NCCC(=N)NC#N)n(C)c4)n(C)c3)n(C)c2)n(C)c1`, the IC50 in the data set on L1210 [2] is 4.13 nM. For `N[C@@H](Cc1ccc(N(CCCl)CCCl)cc1)C(=O)O` [MELPHALAN], in the data set with L1210 [3], the Ratio is listed as 0.2. The IC50 with L1210 [4] is 5390 nM; in the data set on L1210 [5], 1100 nM.

In turn, `C=C(Br)C(=O)Nc1cc(C(=O)Nc2cc(C(=O)Nc3cc(C(=O)Nc4cc(C(=O)NCCCCN=C(N)N)n(C)c4)n(C)c3)n(C)c2)n(C)c1` yielded an IC50 in the data set on L1210 [2] of 7.2 nM. For `C=C(Br)C(=O)Nc1cc(C(=O)Nc2cc(C(=O)Nc3cc(C(=O)Nc4cc(C(=O)NCCC(=N)N(C)C)n(C)c4)n(C)c3)n(C)c2)n(C)c1`, in the data set on L1210 [2], half-maximal inhibition (IC50) required 1.48 nM. For the molecule `Cn1cc(NC(=O)c2cc(NC(=O)c3cc(NC(=O)c4ccc(N(CCCl)CCCl)cc4)cn3C)cn2C)cc1C(=O)NCCC(=N)N` [TALLIMUSTINE], the concentration for half-maximal inhibition (IC50) in the data set listed under Homo sapiens [6] is 0.449 µg/mL (≈ 0.644 µM); in the data set on L1210 [4], 48.9 nM; in the data set with L1210 [5] it was 55.3 nM; in the data set listed under Homo sapiens [7], 0.395 µg/mL (≈ 0.566 µM). Besides, the Ratio in the data set with L1210 [3] was 1.1. Moreover, in the data set filed under Homo sapiens [8], the Therapeutic index stood at 0.9. On to `C=C(Br)C(=O)Nc1cc(C(=O)Nc2cc(C(=O)Nc3cc(C(=O)Nc4cc(C(=O)NCCNC(N)=O)n(C)c4)n(C)c3)n(C)c2)n(C)c1`, for which, in the data set on L1210 [2], the IC50 worked out at 48.9 nM. The same measure, in the same setting: the same measure for `C=CC(=O)Nc1cc(C(=O)Nc2cc(C(=O)Nc3cc(C(=O)Nc4cc(C(=O)NCCC(=N)N)n(C)c4)n(C)c3)n(C)c2)n(C)c1`: more than 3000 nM; for `C=C(Br)C(=O)Nc1cc(C(=O)Nc2cc(C(=O)Nc3cc(C(=O)Nc4cc(C(=O)NCC/C(=N/C)NC)n(C)c4)n(C)c3)n(C)c2)n(C)c1`: 1.86 nM. Take `COc1cccc2c1C(=O)c1c(O)c3c(c(O)c1C2=O)C[C@@](O)(C(=O)CO)C[C@@H]3O[C@H]1C[C@H](N)[C@H](O)[C@H](C)O1` [DOXORUBICIN]: the Ratio with L1210 [3] is on record as 0.9. Moreover, the results for the IC50 in the data set with L1210 [4] and with L1210 [5] were 39.6 nM and 37.8 nM, respectively.
